Compound activity (PubChem BioAssay)
Most compounds without a hit are left out; they make up all but 1.9% or so of the library.
NTR1 agonist: agonists of human NTR1, primary screen, imaging, U2OS cells, beta-arrestin-GFP, high content; Neurotensin receptor type 1 (Homo sapiens), P30989; NTR1-U2OS beta-arrestin-GFP spot imaging, agonist mode; activation, % at 20 µM; 330,000 tested, 0.17% active;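 active = activation at or above 40% of the spot to cytoplasm intensity ratio, with at least 20 cells analyzed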;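 note: 0% = DMSO without peptide and 100% = 100 nM NTR1 peptide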
Target sequence (P30989 whole entry, looked up): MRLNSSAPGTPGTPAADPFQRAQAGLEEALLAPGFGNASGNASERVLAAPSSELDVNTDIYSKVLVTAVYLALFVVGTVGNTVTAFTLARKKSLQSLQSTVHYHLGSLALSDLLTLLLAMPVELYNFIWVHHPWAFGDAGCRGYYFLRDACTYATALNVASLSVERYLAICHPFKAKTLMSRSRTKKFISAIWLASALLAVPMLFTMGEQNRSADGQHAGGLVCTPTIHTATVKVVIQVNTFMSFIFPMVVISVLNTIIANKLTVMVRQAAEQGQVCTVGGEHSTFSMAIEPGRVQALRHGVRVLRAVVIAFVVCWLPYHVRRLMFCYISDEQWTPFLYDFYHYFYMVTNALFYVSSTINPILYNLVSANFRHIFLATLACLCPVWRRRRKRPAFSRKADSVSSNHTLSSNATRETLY
NOD2-RIPK2 inh: NOD2-RIPK2 binding disruptors in cells, primary screen, fluorescence, CHO cells, BLA complementation; 360,000 tested, 0.38% active; inhibition, % at 4.98 µM; Receptor-interacting serine/threonine-protein kinase 2 (Homo sapiens), O43353; AID 624267, 2012; CCF4 ratio; in the data active = inhibition above about 21%;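 note: 0% = vehicle only and 100% = reference blocker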
MC4R antagonist: MC4R antagonists of cAMP signaling, primary screen, cell-based, TR-FRET, antagonist arm of biased-ligand search | inhibition, % at 6.5 µM | MC4R-expressing cells, MTII-stimulated cAMP, LANCE TR-FRET | 360,000 tested, 0.48% active | Melanocortin receptor 4 (Homo sapiens), P32245;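 active = inhibition above its plate's cutoff, the mean of tested wells on that plate plus 3 SD, cut at about 29% in these data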;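 note: 0% = Melanotan II alone and 100% = Melanotan II plus saturating MCL0020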
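Material: U2OS-MC4R stable cell line | Reagent: Melanotan II challenge after compound preincubation | Doses: One concentration, 6.5 µM nominal | Incubation: 30-min compound preincubation, 1-h Melanotan II challenge, 1-h detection, room temperature | Signal: TR-FRET cAMP assay | Replicates: One well per compound, no replicates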
TLR4 MyD88 comp: inhibitors of TLR4-MyD88 association in cells, primary screen, cell-based, HeLa CL3-4, BLA complementation, FRET ratio; Toll-like receptor 4 (Homo sapiens) + Myeloid differentiation primary response protein …; HeLa CL3-4 TLR4/MyD88 BLA complementation; inhibition, % at 8.4 µM; 200,000 tested, 0.18% active; AID 861, 2007; in the data active = inhibition above about 25%;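 note: 0% = vehicle and 100% = reference inhibitor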
MC4R ag barr: MC4R agonists recruiting beta-arrestin, primary screen, cell-based, luminescence, agonist arm of biased-ligand search; Melanocortin receptor 4 (Homo sapiens), P32245; U2OS MC4R beta-arrestin complementation; percent of melanotan II response, DMSO zero; activation, % at 8.9 µM; 360,000 tested, 0.98% active; AID 540308, 2011;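 active = activation above a per-plate cutoff, the mean activation of sample wells on that plate plus 3 SD, cut at about 8% in these data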
TLR9-MyD88 inh: inhibitors of TLR9-MyD88 association in cells, primary screen, cell-based, CHO, BLA complementation, fluorescence | inhibition, % at 4.98 µM | 340,000 tested, 0.21% active | CCF4 FRET ratio;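 active = inhibition above the mean over all tested compounds plus 3 SD, cut at about 21% in these data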;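 note: 0% = DMSO only wells and 100% = clavulanate BLA inhibitor control wells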
MC4R barr ag: MC4R beta-arrestin agonists, retest, confirmation, cell-based, luminescence, U2OS | activation, % at 8.9 µM | shares compounds with MC4R ag barr | 2,400 tested, 31% active | U2OS MC4R beta-arrestin recruitment; scaled DMSO 0%, Melanotan II 100% | AID 602192, 2012;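 active = mean activation across replicates above the hit cutoff set in the earlier primary screen, cut at about 8% in these data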
MOR DOR agonist: agonists of MOR-DOR heterodimerization, counter-screen for MC4R biased agonist project, cell-based, luminescence. activation, % at 9.2 µM. 2,400 tested, 5.8% active. shares compounds with MC4R ag barr. AID 602194, 2012. U2OS PathHunter beta-arrestin, beta-gal luminescence; percent of deltorphin B response, DMSO zero;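 active = mean activation across replicates exceeds the hit threshold derived in the earlier primary screen, cut at about 18% in these data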;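 note: 100% = deltorphin B at 0.9 µM final and 0% = DMSO alone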
Starred values were filed as active, the others as inactive; nt = no result given.

SMILES	NTR1 agonist	NOD2-RIPK2 inh	MC4R antagonist	TLR4 MyD88 comp	MC4R ag barr	TLR9-MyD88 inh	MC4R barr ag	MOR DOR agonist
Cc1ccccc1NC(=O)C1C(=O)Nc2ccccc2C(=O)N1Cc1ccccc1 (stereo not drawn)	nt	-1	nt	nt	nt	nt	nt	nt
Cc1ccc(SCc2ccc(C(=O)Nc3cccc([N+](=O)[O-])c3C)cc2)cc1	9	-3	4	4	23*	-4	6	5
CNC(=O)C[C@H]1C(=O)N(c2ccc(OC)cc2)C[C@@H]1CSC	nt	8	14	nt	0	1	nt	nt
COc1ccc(CN2C[C@H](O)COC[C@@H]3O[C@H](CC(=O)NCc4ccncn4)CC[C@H]32)cc1	nt	-18	nt	nt	nt	nt	nt	nt
CN1C(=O)CC(=O)N(C)c2cc(S(=O)(=O)N(C)Cc3ccccc3)ccc21	1	-1	8	nt	-1	7	nt	nt
COc1ccc(-c2nnc(SCC(=O)Nc3ccccc3OC)o2)cc1	1	5	-4	-11	-2	9	nt	nt
CN(C(=O)CSc1nc2ccc([N+](=O)[O-])cc2s1)C1CCS(=O)(=O)C1 (stereo not drawn)	2	-5	16	nt	0	4	nt	nt
CCOc1ccc(C2CC(c3ccc(CC)cc3)Nc3nc(N)nn32)cc1 (stereo not drawn)	2	-4	10	-4	10*	3	8	3
COc1ccc(C(=O)Nc2n[nH]c(-c3ccncc3)n2)cc1	-2	12	3	7	0	4	nt	nt
Cc1ccc(-c2cc(C(=O)OCC(=O)Nc3cc(C)on3)c3ccccc3n2)c(C)c1	9	11	19	15	12*	-7	4	6
Cc1ccc2nc(-c3ccc(NS(=O)(=O)c4c(C)n(C)c(=O)n(C)c4=O)cc3)sc2c1	1	-1	11	nt	-1	-4	nt	nt
CCN1CCC(O)(/C=C/c2ccc(C(C)C)cc2)C(C(=O)/C=C/c2ccc(C(C)C)cc2)C1 (stereo not drawn)	nt	0	4	nt	12*	-4	17*	14
Cc1cccc(C)c1NC(=O)C(c1ccccc1OC(F)(F)F)N1CCN(C/C=C/c2ccccc2)CC1 (stereo not drawn)	nt	-6	nt	nt	nt	nt	nt	nt
CC12CCC(=O)C=C1CCC1C2CCC2(C)C1CC1C3C(=O)N(Cc4ccccc4)C(=O)C3CC(=O)C12 (stereo not drawn)	nt	10	2	nt	0	1	nt	nt
Cc1ccc(-c2nc3ccccc3o2)cc1NC(=S)NC(=O)c1cc2ccccc2o1	nt	-4	1	-10	17*	1	11*	5
OCCC1CN(Cc2ccccc2-c2ccco2)CCN1C1CCCC1 (stereo not drawn)	0	-1	-1	-15	0	3	nt	nt
Cc1ccccc1OC1(C)CCN(Cc2ccc(-c3ccccn3)cc2)C1 (stereo not drawn)	nt	-5	9	nt	15*	nt	4	8
O=C(Cn1cc(C(F)(F)F)ccc1=O)N/N=C/c1ccc(Cl)c(Cl)c1	0	-8	19	-1	13*	-12	-1	9
O=C(CSc1nnc(-c2cccs2)n1-c1ccccc1)Nc1ccccc1	4	-7	22	15	11*	-5	2	7
NC(Cc1ccc(C(F)(F)F)cc1)c1csc(Nc2nccc(C(F)(F)F)n2)n1 (stereo not drawn)	nt	13	4	nt	15*	nt	17*	7
c1ccc(-c2cc(-c3nn4c(-c5ccco5)nnc4s3)c3ccccc3n2)cc1	18	3	10	-14	9.7*	2	6	3
CCOc1ccc(Nc2oc(-c3cccs3)nc2C#N)cc1	2	-4	-2	-6	18*	6	5	10
